Test results as given in publication PMC4398655 (Bioorganic & medicinal chemistry, 2015).
Entries after “also recorded” stand apart in the source; their conditions may differ. Like-named read-outs stand apart in the source and are kept apart here.

Experiments:
[1] = tested on: six human cancer cell lines (HCT-116, S1, DU-145, PC-3, MDA-MB-231, MCF-7); test: MTT cell cytotoxicity assay, panel of cancer cell lines; assay type: cell-based; settings: for IC50: Homo sapiens
Outline: (§1)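 Cell lines grown as adherent monolayers in DMEM with 10% FBS at 37°C, 5% CO2. Trypsinised cells seeded at 5×10^3 cells/well and exposed to test compound at 0.1 to 100 μM for 72 h. MTT (4 mg/ml) added for 4 h, formazan dissolved in DMSO, and absorbance read at 570 nm. IC50 derived from survival curves by the Bliss method. Mean±SD from at least three experiments, each in triplicate.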

[2] = tested on: PC-3 prostate cancer cells; test: Morphological analysis by microscopy, PC-3; assay type: cell-based, human; settings: 68 h
Outline: (§2)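 Cells from the MTT setup, with and without test compound, were photographed at 68 h on an inverted microscope for each triplicate treatment. Images for the different concentrations were compared double-blind for cell size, shape and number.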

[3] = tested on: PC-3 prostate cancer cells; test: MTT cell cytotoxicity assay, PC-3; assay type: cell-based; settings: Homo sapiens, 72 h, read-out: IC50 ± SD, PC3
Outline: as §1

[4] = tested on: HCT-116 colon cancer cells; test: Morphological analysis by microscopy, HCT-116; assay type: cell-based, human; settings: 68 h
Outline: as §2

[5] = tested on: HEK293/pcDNA3.1 human primary embryonic kidney cells; test: MTT cell cytotoxicity assay, HEK293/pcDNA3.1; assay type: cell-based; settings: HEK293, 72 h, read-out: IC50 ± SD, HEK 293/pcDNA.3.1
Outline: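 Empty-vector-transfected HEK293 cells, grown adherent in DMEM + 10% FBS at 37°C, 5% CO2, were trypsinised and seeded at 5×10³ cells/well. Test compound was added at 0.1–100 μM for 72 h. MTT solution (4 mg/ml) was then added for 4 h, and formazan was dissolved in DMSO and read at 570 nm. IC50 was derived from survival curves by the Bliss method; mean±SD from ≥3 experiments, each in triplicate.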

[6] = tested on: ABCB1 (P-glycoprotein, MDR1); test: MTT cell cytotoxicity assay, ABCB1 overexpressing cells; assay type: cell-based; settings: human, HEK293/ABCB1 cells (P-glycoprotein overexpressing)
[7] = tested on: HCT-116 colon cancer cells; settings: 10 μM for 72 h, relative percent cell viability only; cited from earlier work
[8] = tested on: PC-3 prostate cancer cells; settings: 10 μM for 72 h, relative percent cell viability only; cited from earlier work
[9] = tested on: MCF-7 breast cancer cells; settings: 10 μM for 72 h, relative percent cell viability only; cited from earlier work
[10] = read-out: mean IC50 values in all the cancer cell lines tested

Structure (SMILES): COc1cc(CCC(=O)CC(C)=O)ccc1O [VA-16]
- activity (inhibition of cell survival) in the tested concentration range ([1]; MTT, concentrations up to 100 μM): no significant activity
- morphological characteristics ([2]; concentrations up to 100 μM): no significant change
- IC50 [3]: > 100 µM
- morphological characteristics ([4]; concentrations up to 100 μM): no significant change

Structure (SMILES): Cc1cc(/C=C/c2ccc(O)c(O)c2)on1 [VA-7]
- IC50 [1, 10]: 3.3 to 10.7 µM

Structure (SMILES): COc1ccc(/C=C/c2cc(C)n[nH]2)cc1 [VA-15, (E)-5-(4-methoxystyryl)-3-methyl-1H-Pyrazole]
- IC50 [1, 10]: 3.3 to 10.7 µM

Structure (SMILES): COc1ccc(CCC(=O)CC(C)=O)cc1 [VA-18, 6-(4-methoxyphenyl)hexane-2,4-dione]
- IC50 [5]: 50.2 ± 8.9 µM
- IC50 at 72 h [6]: 51.2 ± 10.3 µM

Structure (SMILES): COc1cc(/C=C/C(=O)CC(C)=O)ccc1O [VA-2, hispolon methyl ether]
- IC50 ([1]; read-out: observed mean IC50 values in colon and prostate cancer cell lines): 1.4 to 6.3 µM
- morphological analysis (cell number, cell size) ([2]; 1 μM): marked reduction of cell number; also recorded: significant reduction of cell number
- activity against HCT-116 (previous study) [7]: active
- activity against PC-3 (previous study) [8]: active
- morphological analysis (cell number, cell size) ([4]; 1 μM): marked reduction of cell number; also recorded: significant reduction of cell number
- activity against MCF-7 (previous study) [9]: active

Structure (SMILES): CC(=O)/C=C(O)/C=C/c1ccc(O)c(O)c1 [VA-1, Hispolon]
- activity against HCT-116 (previous study) [7]: active
- activity against PC-3 (previous study) [8]: active
- activity against MCF-7 (previous study) [9]: active

Structure (SMILES): CC(=O)CC(=O)/C=C/c1ccc(O)cc1 [VA-3, dehydroxy hispolon]
- activity against HCT-116 (previous study) [7]: active
- activity against PC-3 (previous study) [8]: active
- activity against MCF-7 (previous study) [9]: active
